ABCG2 block – human ABCG2 inhibition, ABCB1 as counter-screen | IgMXP3 cells, JC-1 efflux, flow cytometry | inhibition, % at 6.6 µM | actives 0.1% (n = 190,000) | AID 1325;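 active = inhibition above 80%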;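 note: 0% = DMSO and 100% = nicardipine control wells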
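test system = two drug-resistant human cell lines, ABCG2 and ABCB1 | amount = 3 million cells/mL final, two lines in 1:1 ratio | reagent = JC-1 transporter substrate | doses = one concentration, 6.6 µM final | incubation = 10 min at 25 °C | signal = flow cytometric JC-1 green MFI at 530 nm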
ABCB6 inh 2 – inhibitors of human ABC transporter ABCB6 | Q9NP58 | fluorescence ratio to DMSO, % at 10 µM | K562-ABCB6 porphyrin accumulation, flow cytometry, 1 h; active compounds read low | actives 0.19% (n = 360,000);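 active = fluorescence ratio to DMSO below 75%, the collection mean minus 3 SD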;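 note: signal is porphyrin accumulated inside mitochondria; 100% equals median channel fluorescence of DMSO control wells; lower ratio means ABCB6 inhibition with less porphyrin fluorescence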
ABCB1 block – human ABCB1 inhibition, ABCG2 as counter-screen. inhibition, % at 6.6 µM. CCRF-Adr cells, JC-1 efflux, flow cytometry. P08183. actives 0.067% (n = 190,000); in the data active = inhibition above about 40%;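 note: 0% = vehicle and 100% = reference inhibitor; higher value means more JC-1 retained so stronger ABCB1 efflux block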
p97 ATPase inh – blocks human p97 ATPase activity; AID 1481; inhibition, % at 8 µM; actives 0.42% (n = 220,000); recombinant p97 ATPase, Kinase-Glo ATP luminescence, 3 h; in the data active = inhibition above about 15%;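 note: 0% = DMSO vehicle and 100% = wells lacking enzyme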
Target sequence (P55072 whole entry, looked up): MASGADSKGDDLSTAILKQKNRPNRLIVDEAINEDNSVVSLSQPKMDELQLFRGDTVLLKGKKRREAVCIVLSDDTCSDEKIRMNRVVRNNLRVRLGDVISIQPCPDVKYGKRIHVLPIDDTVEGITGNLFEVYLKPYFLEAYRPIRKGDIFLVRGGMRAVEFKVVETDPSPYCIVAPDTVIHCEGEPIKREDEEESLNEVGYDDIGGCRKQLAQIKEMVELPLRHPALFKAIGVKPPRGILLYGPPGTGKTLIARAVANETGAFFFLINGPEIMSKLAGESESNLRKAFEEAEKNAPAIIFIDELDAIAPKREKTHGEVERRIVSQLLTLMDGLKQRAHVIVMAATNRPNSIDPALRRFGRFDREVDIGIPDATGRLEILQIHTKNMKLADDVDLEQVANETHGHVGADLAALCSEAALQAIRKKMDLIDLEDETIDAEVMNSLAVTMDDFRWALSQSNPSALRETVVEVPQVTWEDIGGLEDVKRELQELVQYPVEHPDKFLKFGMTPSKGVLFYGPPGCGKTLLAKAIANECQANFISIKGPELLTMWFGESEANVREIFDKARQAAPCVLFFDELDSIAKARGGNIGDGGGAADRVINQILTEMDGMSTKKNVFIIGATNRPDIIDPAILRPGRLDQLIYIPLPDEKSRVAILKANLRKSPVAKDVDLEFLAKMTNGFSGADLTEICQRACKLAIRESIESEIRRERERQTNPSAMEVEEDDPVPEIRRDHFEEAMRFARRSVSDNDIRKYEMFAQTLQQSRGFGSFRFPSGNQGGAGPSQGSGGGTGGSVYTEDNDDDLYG
Rad51 HR inh – Rad51 (human) homologous recombination inhibition. AID 1385. Q06609. inhibition, % at 10 µM. hRad51 DNA strand exchange, fluorescence dequenching. actives 0.085% (n = 200,000);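 active = inhibition above 40% at the single screening dose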;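 note: 0% = DMSO control wells and 100% = blanks with heterologous ssDNA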
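Material: human Rad51–ssDNA filaments; Probe or stimulus: labelled 47-mer dsDNA for strand exchange; Doses: single 10 µM dose; Incubation: 37 °C 15-min filament assembly, 30-min compound preincubation, 15-min exchange; Technique: FRET fluorescence dequenching, excitation 485 nm, emission 520 nm; Measure: Fluorescence-based percent inhibition, control- and blank-normalised; Benchmarks: plate control and blank wells.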
HSV augment – HSV replication enhancement; AID 1956; actives 0.005% (n = 220,000); HSV replication augmentation in cells, fold increase; maximum fold increase; in the data active = maximum fold increase above about 1.5; tested in PC3 cells
p97 inh conf – confirmation of human p97 ATPase inhibitors | actives 44% (n = 760) | inhibition, % at 8 µM | AID 1517 | recombinant p97 ATPase, Kinase-Glo ATP luminescence | shares compounds with p97 ATPase inh;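 active = percent inhibition of p97 ATPase above a set limit, the primary screen's mean plus 3 SD, cut at about 15% in these data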;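 note: 0% = DMSO wells and 100% = wells lacking p97 protein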
Active calls of the source: *; i = inactive; ? = inconclusive; / = not tested or not shown. Hits are enriched below; roughly 0.55% of the tested compounds scored in any of these assays.

SMILES	ABCG2 block	ABCB6 inh 2	ABCB1 block	p97 ATPase inh	Rad51 HR inh	HSV augment	p97 inh conf
COc1cccc(N2CCN(C(=O)CCc3nnc4ccc(N5CCCC5)nn34)CC2)c1	/	101	/	/	/	/	/
Cc1ccsc1C=Nc1ccc(O)cc1	-7	100	-6	25*	-4	?	3
CC/C(=C\C(=O)c1ccncc1)Nc1ccc(O)cc1	3	104	0	21*	-6	i	8
O=Cc1ccc(OCc2cccc(C(F)(F)F)c2)cc1O	1	97	0	15*	9	i	19*
Cc1[nH][nH]c(=O)c1C(c1ccc(-c2cccc(Cl)c2)o1)c1c(C)[nH][nH]c1=O	/	99	/	36*	4	i	34*
CS(=O)(=O)c1ccc(Cl)c(NC(=O)CSc2nnc3n2CCCCC3)c1	/	98	/	/	/	/	/
CCCCCN(C(=O)CCC(=O)OCc1ccccc1C)c1c(N)n(CCCC)c(=O)[nH]c1=O	/	97	/	/	/	/	/
OCCN1CCN(c2ncnc3c2ncn3[C@H]2CN(Cc3ccc(Cl)cc3)C[C@@H](CO)O2)CC1	/	92	/	/	/	/	/
CCOC(=O)C1=C(c2ccccc2)NC(N)=NC1c1ccc(OCc2ccc(Cl)cc2)c(OC)c1 (centres undefined)	/	97	/	20*	-6	i	28*
O=C(O)CCc1nc(-c2ccc(Cl)cc2)no1	2	90	0	20*	-2	i	4
COc1cccc(C(O)c2nc(-c3ccc(OC)nc3)cs2)c1 (centres undefined)	/	109	/	/	/	/	/
COC(=O)C1=C(C)NC(C)=C(C(=O)OC)C1c1ccc(-c2cc(Cl)ccc2Cl)o1	14	94	1	2	/	i	/
Nc1nc(N)c2cc(Sc3ccc4ccccc4c3)ccc2n1	/	96	/	15*	19	i	24*
Cc1[nH]c2ccccc2c1C(=O)CCl	2	98	0	36*	1	i	37*
CCCCn1c(NC(=O)c2ccc(Br)o2)c(S(=O)(=O)c2ccccc2)c2nc3ccccc3nc21	0	106	0	46*	-1	i	22*
O=c1[nH]c(CN2CCCCC2)nc2ccccc12	1	97	0	25*	3	i	3
C[C@@H]1CN([C@@H](C)CO)C(=O)CCCn2nncc2CO[C@@H]1CN(C)C(=O)Nc1ccc(-c2cccs2)cc1	/	102	/	/	/	/	/
Cc1cc(C)cc(N(C(=O)c2csnn2)C(C(=O)NC2CCCCC2)c2cccnc2)c1 (centres undefined)	/	105	/	/	/	/	/
Cc1nc2ccc(C(=O)Nc3ccc4c(c3)OCC(=O)N4)cn2c1N(C)C(=O)CCc1ccccc1	/	98	/	/	/	/	/
COc1ccc(-c2cc(N)n(S(=O)(=O)c3c(F)c(F)c(F)c(F)c3F)n2)cc1OC	-1	98	0	22*	12	i	26*
Cc1nn(C)cc1C(C(=O)NC1CCCCC1)N(C(=O)c1cnccn1)c1ccc(Oc2ccccc2)cc1 (centres undefined)	-2	92	0	1	13	i	/
Cc1ccc(NC(=O)COC(=O)CCc2nc3ccccc3c(=O)[nH]2)cc1Cl	5	95	1	16*	-7	i	1
Cc1cccc(C)c1NC(=O)c1csc([C@H]2C[C@H](O)[C@@H](CO)O2)n1	/	100	/	/	/	/	/
NC(=O)c1[nH]cnc1N=NN(CCO)Cc1ccccc1	/	99	/	/	/	/	/
Cc1csc2c(=O)sc(NC(=O)c3cccs3)nc12	/	95	/	34*	14	i	28*
SMILES	ABCG2 block	ABCB6 inh 2	ABCB1 block	p97 ATPase inh	Rad51 HR inh	HSV augment	p97 inh conf
CC(O)(c1ccccc1)c1nc(-c2cccc(C#N)c2)cs1 (centres undefined)	/	97	/	/	/	/	/
CCN(C(=O)COC(=O)CCC(=O)c1ccc(C)cc1)c1c(N)n(Cc2ccccc2)c(=O)[nH]c1=O	/	98	/	/	/	/	/
CN1CCN(c2nc3ccccc3nc2C(C#N)S(=O)(=O)c2ccccc2)CC1 (centres undefined)	/	/	/	5	3	i	/
COc1ccc(Nc2nc(-c3ccccc3)nc3ccccc23)cc1S(=O)(=O)N1CCOCC1	/	89	/	16*	/	i	13
COc1cc(/C=N/NC(=O)c2cc(-c3ccco3)nc3ccccc23)cc(OC)c1O	/	95	/	16*	2	i	9
O=C(NC1(O)C(=O)c2ccccc2C1=O)c1c(Cl)cccc1Cl	/	95	/	20*	-14	i	41*
CC[N+](C)(C)CCN(Cc1ccc(Cl)cc1)c1ccccn1	1	99	0	15*	-3	i	3
O=C(Nc1ccc2nc(-c3ccco3)c(-c3ccco3)nc2c1)NC1CC1	1	93	0	31*	/	/	24*
C#CCOCCOCCOCCNc1nc(N2CCN(C(=O)[C@H](CCCCN)n3cc([C@@H](N)CO)nn3)CC2)nc(N2CCN(C(=O)[C@H](Cc3cc4ccccc4[nH]3)n3cc([C@@H](N)Cc4ccc(O)cc4)nn3)CC2)n1	1	/	0	7	/	/	/
CC(C)CN(C(=O)CCC(=O)OCC(=O)c1ccc(F)c(F)c1)c1c(N)n(CC(C)C)c(=O)[nH]c1=O	/	91	/	/	/	/	/
Cc1cc(C)c2nc(SCC(=O)NNC(=O)c3ccco3)c(C)cc2c1	1	101	0	15*	-4	i	16*
Cc1ccc(Cl)cc1-c1cc(C(=O)N2CCc3ccccc3C2)[nH]n1	/	100	/	/	/	/	/
COc1ccc(CNC(=O)C2Cc3c(-c4ccccc4Oc4ccccc4)ccnc3O2)cc1OC (centres undefined)	/	85	/	/	/	/	/
O=C(/C=C/c1ccco1)Nc1cccc(C(=O)Nc2ccccc2C(=O)O)c1	/	99	/	46*	9	i	30*
CCOC(=O)C1(C)CCCN(C(=O)c2snnc2C)C1 (centres undefined)	/	101	/	/	/	/	/
COc1cc2c(cc1OC)C1=C(C#N)CCC(=NC(=O)c3ccco3)N1CC2	3	103	1	2	7	i	/
Cc1cccc(NC(=O)CSc2nc3ccccc3c(=O)n2CC2CCCO2)c1 (centres undefined)	/	98	/	/	/	/	/
Nc1ncnc2c1ccn2[C@H]1CN(Cc2ccc(Cl)cc2)C[C@@H](CO)O1	/	96	/	/	/	/	/
O=[N+]([O-])c1ccc(O)c(/C=N/n2cnc3ccccc32)c1	-4	95	-1	10	-4	i	/
Cc1nc2cc(-c3ccsc3-n3c(C)ccc3C)[nH]n2c(=O)c1Cl	31	98	0	30*	-1	i	10
Cn1cccc1CC(=O)NNC(=O)Nc1cccc(Cl)c1	-1	104	0	3	/	i	/

Screens (PubChem)
